In ChEMBL document CHEMBL1944532, “Synthesis and evaluation of anticancer activity of some novel 6-aryl-2-(p-sulfamylphenyl)-pyridazin-3(2H)-ones” (Eur J Med Chem, 2012):

What was measured:
Type in all cases: functional
NCI-H322M = assay: Cytotoxicity against human NCI-H322M cells after 48 hrs by SRB assay
Summary of the method: (§1)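 NCI five-dose screen on the ~60-line human tumor panel. Cells grown in RPMI-1640 with 5% fetal calf serum and 2 mM L-glutamine, seeded at line-dependent density and preincubated 24 h. Compound added from DMSO at 10-fold dilutions from 10^-4 to 10^-8 M, continuous exposure 48 h. Growth read by sulforhodamine B protein stain. GI50, TGI and LC50 derived per line.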

OVCAR-8 = assay: Cytotoxicity against human OVCAR8 cells assessed as cell growth at 10 uM after 48 hrs by SRB assay; conditions: OVCAR-8, 48 h, read-out: Activity
Summary of the method: (§2)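 NCI primary single-dose screen at 10^-5 M against the full panel of about 60 human tumor cell lines. Cells were in RPMI-1640 with 5% fetal calf serum and 2 mM L-glutamine and preincubated 24 h. Compound was given in DMSO with 48 h exposure. Growth was estimated by sulforhodamine B protein assay.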

BT-549 = assay: Cytotoxicity against human BT549 cells assessed as cell growth at 10 uM after 48 hrs by SRB assay; conditions: BT-549, 48 h, read-out: Activity
Summary of the method: (§3)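 NCI primary single-dose screen at 10^-5 M against the ~60 human tumour cell line panel. Cells grown in RPMI-1640 with 5% fetal calf serum and 2 mM L-glutamine and pre-incubated 24 h before compound addition. Compound added from DMSO solution with 48 h exposure. Growth read by sulforhodamine B protein staining.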

NCI-H226 = assay: Cytotoxicity against human NCI-H226 cells assessed as cell growth at 10 uM after 48 hrs by SRB assay; conditions: NCI-H226, 48 h, read-out: Activity; summary of the method: as §2
HCT-15 = assay: Cytotoxicity against human HCT15 cells assessed as cell growth at 10 uM after 48 hrs by SRB assay; conditions: HCT-15, 48 h, read-out: Activity; summary of the method: as §3
SF-295 = assay: Cytotoxicity against human SF295 cells after 48 hrs by SRB assay; conditions: SF-295, 48 h; summary of the method: as §1
SK-MEL-2 = assay: Cytotoxicity against human SK-MEL-2 cells assessed as cell growth at 10 uM after 48 hrs by SRB assay; conditions: SK-MEL-2, 48 h, read-out: Activity
Summary of the method: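 NCI primary one-dose screen at 10^-5 M against the full panel of about 60 human tumour cell lines, run to the NCI Drug Evaluation Branch protocol.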

NCI/ADR-RES = assay: Cytotoxicity against human NCI/ADR-RES cells after 48 hrs by SRB assay; summary of the method: as §1
ACHN = assay: Cytotoxicity against human ACHN cells after 48 hrs by SRB assay
Summary of the method: (§4)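 NCI ~60-line panel in RPMI-1640 with 5% fetal calf serum and 2 mM L-glutamine, pre-incubated 24 h. Compound in DMSO tested at five 10-fold concentrations (10^-4 to 10^-8 M) with 48 h continuous exposure. Growth measured by sulforhodamine B protein assay. GI50 (50% net growth inhibition), TGI (total inhibition) and LC50 (50% net cell death) derived from dose-response.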

786-0 [1] = assay: Cytotoxicity against human 786-0 cells after 48 hrs by SRB assay; conditions: 786-0, 48 h; summary of the method: as §4
SNB-19 = assay: Cytotoxicity against human SNB19 cells after 48 hrs by SRB assay; conditions: SNB-19, 48 h
Summary of the method: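 NCI 60-cell-line five-dose screen. Cells were grown in 1640 medium with 5% fetal calf serum and 2 mM L-glutamine, with inoculum density set by cell line, and pre-incubated 24 h. Compound in DMSO was added at 10^-4 to 10^-8 M (10-fold steps) with 48 h continuous exposure. Growth was read by SRB protein assay, and GI50, TGI and LC50 were derived from dose-response.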

786-0 [2] = assay: Cytotoxicity against human 786-0 cells assessed as cell growth at 10 uM after 48 hrs by SRB assay; conditions: 786-0, 48 h, read-out: Activity; summary of the method: as §3

`CCc1ccc(-c2ccc(=O)n(-c3ccc(S(N)(=O)=O)cc3)n2)cc1` gave an LC50 (NCI-H322M) greater than 100 µM, a GI50 (NCI-H322M; read-out: GI50) of 14.3 µM and a GI50 (NCI-H322M; read-out: pGI50 (converted)) of 14.1 µM. For the same compound, the TGI (NCI-H322M; read-out: pTGI (converted)) was 100 µM, the growth at 10 µM (OVCAR-8) was 51.2% and the growth at 10 µM (BT-549) was 7.69%. It also gave a growth at 10 µM (NCI-H226) of 94.1%, a growth at 10 µM (HCT-15) of 29.7% and an LC50 (SF-295) of 75.9 µM. It also gave a GI50 (SF-295; read-out: GI50) of 0.554 µM, a GI50 (SF-295; read-out: pGI50 (converted)) of 0.55 µM and a TGI (SF-295; read-out: pTGI (converted)) of 17.4 µM. The growth at 10 µM (SK-MEL-2) was 1.5%, the LC50 (NCI/ADR-RES) was greater than 100 µM and the GI50 (NCI/ADR-RES; read-out: GI50) was 0.314 µM. It also gave a GI50 (NCI/ADR-RES; read-out: pGI50 (converted)) of 0.316 µM, a TGI (NCI/ADR-RES; read-out: pTGI (converted)) of 12.9 µM and a GI50 (ACHN) of 10.5 µM. The CC50 (ACHN; read-out: pLC50 (the source's name) (converted)) was greater than 100 µM, the TGI (ACHN; read-out: pTGI) was greater than 100 µM and the LC50 (50% net cell kill) (786-0 [1]) was greater than 100 µM. It also gave a GI50 (786-0 [1]; read-out: GI50) of 10.2 µM, a GI50 (786-0 [1]; read-out: pGI50 (converted)) of 10.2 µM and a TGI (786-0 [1]; read-out: pTGI (converted)) of 63.1 µM. It also gave an LC50 (SNB-19) greater than 100 µM, a GI50 (SNB-19; read-out: GI50) of 4.41 µM and a GI50 (SNB-19; read-out: pGI50 (converted)) of 4.37 µM. For the same compound, the TGI (SNB-19; read-out: pTGI (converted)) was 36.3 µM and the growth at 10 µM (786-0 [2]) was 50%.
